Here are results for 8 compounds from ChEMBL document CHEMBL1157974, “C18 dibenzocyclooctadiene lignans from Kadsura philippinensis” (2006).

Assay type in all cases: functional
Test [1] relates to HeLa. The experiment in a line: Cytotoxicity against human HeLa cells by MTT assay. To be noted: read-out: ED50 (the source's name). The essentials: (§1)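 Cells obtained from ATCC. Cytotoxicity read by MTT [3-(4,5-dimethylthiazol-2-yl)-2,5-diphenyltetrazolium bromide] colorimetric method.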
The nature of test [2]: Cytotoxicity against human Hepa 59T/VGH cells by MTT assay. As to conditions: read-out: ED50 (the source's name).
For test [3], the system named is KB. Description: Cytotoxicity against human KB cells by MTT assay. To be noted: read-out: ED50 (the source's name). The essentials: as §1
Test [4] relates to Radical scavenging activity. The experiment in a line: Antioxidant activity assessed as DPPH radical scavenging activity at 100 uM. The essentials:
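Test compound in 100 mM Tris-HCl (pH 7.4) added to 500 μM DPPH in ethanol (concentration of the added solution), shaken, then left 20 min at room temperature in the dark. Absorbance read at 517 nm by UV-vis spectrophotometer; a table footnote cites a DPPH-HPLC method. Values are mean ± SD of 8 samples.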

Structures are written as SMILES. Where only a bound is given, the exact number is not on record here.

As to `COc1c2c(cc3c1-c1c(cc4c(c1OC)OCO4)[C@H](O)[C@@H](C)[C@@H](C)C3)OCO2`, the EC50 in test [1], in test [2] and in test [3] was at least 5 µg/mL each time.
`O=C1O[C@H]([C@@H](O)CO)C(O)=C1O`: the Activity in test [4] is 12.5%.
With `COc1cc2c(c(O)c1OC)-c1c(cc3c(c1OC)OCO3)[C@H](OC(=O)/C=C/c1ccccc1)[C@H](C)[C@H](C)C2` [1-DEMETHYLKADSUPHILIN A], the EC50 in test [1], in test [2] and in test [3] was at least 5 µg/mL in each case.
On to `C/C=C(/C)C(=O)O[C@H]1c2cc3c(c(OC)c2-c2c(cc(OC)c(OC)c2O)C[C@@H](C)[C@H]1C)OCO3` [ANGELOYLBINANKADSURIN A], for which the EC50 in test [1], in test [2] and in test [3] was at least 5 µg/mL throughout. Also, the Activity in test [4] was determined as 2.3%.
Turning to `COC1=C(OC)C(=O)[C@]23C(=C1)C[C@@H](C)[C@@]2(C)[C@@H](O)c1cc2c(cc13)OCO2` [KADSULIGNAN K], the EC50 in test [1], in test [2] and in test [3] was at least 5 µg/mL each time. Moreover, the Activity in test [4] worked out at 4.6%.
As to `COc1cc2c(c(OC)c1OC)-c1c(cc3c(c1OC)OCO3)[C@H](OC(=O)/C=C/c1ccccc1)[C@H](C)[C@H](C)C2` [KADSUPHILINS A], the EC50 in test [1], in test [2] and in test [3] was at least 5 µg/mL throughout. In addition, in test [4], the Activity is 1.5%.
On to `COc1c(O)cc2c(c1OC)-c1c(cc3c(c1OC)OCO3)C[C@H](C)[C@H](C)[C@@H]2O` [KADSUPHILINS B], for which the EC50 in test [1], in test [2] and in test [3] was at least 5 µg/mL each time.
Take `C/C=C(/C)C(=O)O[C@H]1c2cc3c(c(OC)c2-c2c(cc(OC)c(OC)c2O)[C@H](OC(=O)/C(C)=C\C)[C@](C)(O)[C@H]1C)OCO3` [SCHIZANRIN J]: the EC50 in test [1], in test [2] and in test [3] was at least 5 µg/mL in each case. Besides, in test [4], the Activity stood at 1.9%.
